For 13 compounds, inhibition and Ratio results are on record in ChEMBL document CHEMBL1926548, “Synthesis and study of new paramagnetic resveratrol analogues” (Bioorg Med Chem, 2011).

The test system of assay [1] is RAW264.7. The experiment in a line: Antiinflammatory activity in mouse RAW264.7 cells assessed as inhibition of LPS-induced TNF-alpha production at 50 uM after 1.5 hrs by ELISA. In kind it is functional, cell-based. The method, boiled down:
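Cells seeded 2*10^5/well and cultured overnight as above. Fresh medium, then LPS (100 ng/mL) alone or with compound for 1.5 h. TNFα in medium measured with a mouse TNFα ELISA kit, read at 450 nm. Reported as % of LPS-only mean. n = 3, three repeats. Groups compared at p<0.05.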

Assay [2] can be described thus: Antioxidant activity in ethyl alcohol assessed as trolox equivalents of ABTS radical scavenging activity after 6 mins by TEAC assay. In kind it is functional. The method, boiled down:
(§1)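 ABTS (7 mM in water) reacted with 2.45 mM persulfate (final) for 12–16 h in the dark at room temperature. Diluted in ethanol or 0.05 M PBS pH 7.4 to A734 0.70 ± 0.02. Compound added at 2.5–12.5 µM, read at 734 nm after 6 min at 25 °C. TEAC = slope of % inhibition vs concentration divided by Trolox slope. Three independent experiments.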

Assay [3] relates to RAW264.7. The experiment in a line: Antiinflammatory activity in mouse RAW264.7 cells assessed as inhibition of LPS-induced ROS production after 24 hrs using DCFH-DA by fluorescent microplate reader. In kind it is functional, cell-based. In outline:
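Cells seeded 5*10^4/well and kept overnight at 37 °C, 5% CO2 in DMEM with 10% heat-inactivated FCS and L-glutamine. Fresh medium, then LPS (E. coli 0127:B8, 100 ng/mL) with or without compound (12.5–100 µM) for 24 h. C400 (2 µg/mL) added for a further 2 h. Fluorescence read at ex 485/em 555 nm. Reported as % of LPS-only mean. n = 6, three repeats.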

Assay [4] concerns RAW264.7. The experiment in a line: Antiinflammatory activity in mouse RAW264.7 cells assessed as inhibition of LPS-induced nitrite production after 24 hrs by Griess method. In kind it is functional, cell-based. In outline:
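Seeding, medium, overnight culture and treatment as for ROS: LPS 100 ng/mL plus compound at 12.5–100 µM for 24 h. Culture medium mixed with an equal volume of Griess reagent (1% sulphanilamide, 0.1% naphthylethylenediamide, 5% phosphoric acid). Absorbance read at 550 nm and expressed as % of LPS-only mean. n = 6, three repeats.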

Assay [5] in a line: Antioxidant activity in 0.05 M phosphate buffered saline assessed as trolox equivalents of ABTS radical scavenging activity after 6 mins by TEAC assay. In kind it is functional. In outline: as §1

The source made the active and inactive calls. No cut-off for these calls is given here.

Turning to `CC1(C)c2ccc(/C=C/c3cc(O)cc(O)c3)cc2C(C)(C)N1[O]`, the inhibition result with RAW264.7 [1] is “Active”. In assay [2], the Ratio amounted to 0.98. For the same compound, the inhibition entry with RAW264.7 [3] and in the assay with RAW264.7 [4] was “Dose-dependent effect” throughout.
As to `COc1cc(/C=C/C2=CC(C)(C)NC(C)(C)C2)cc(OC)c1`, the inhibition entry with RAW264.7 [1] was “Active”. In addition, the results for the Ratio in assay [2] and in assay [5] were 0.32 and 0.02, respectively. Moreover, the inhibition entry in the assay on RAW264.7 [3] and with RAW264.7 [4] was “Dose-dependent effect” in each case.
Take `CC1(C)C(c2ccc(O)cc2)=C(c2cc(O)cc(O)c2)C(C)(C)N1[O]`: the inhibition result in the assay with RAW264.7 [1] was “inactive”. Further, the Ratio in assay [2] was 1.02. In addition, the inhibition result in the assay with RAW264.7 [3] and in the assay on RAW264.7 [4] was “Dose-dependent effect” each time.
Regarding `COc1cc(OC)cc(C2=C(c3cc(OC)cc(OC)c3)C(C)(C)NC2(C)C)c1`, the inhibition entry in the assay with RAW264.7 [1] was “Active”. The inhibition result in the assay with RAW264.7 [3] and in the assay with RAW264.7 [4] was “Dose-dependent effect” throughout.
In the case of `COc1cc(/C=C/C2=CC(C)(C)N(O)C(C)(C)C2)cc(OC)c1`, the Ratio in assay [5] stood at 0.28.
Take `Oc1ccc(/C=C/c2cc(O)cc(O)c2)cc1`: the inhibition entry in the assay on RAW264.7 [1] was “Active”. For the same compound, the Ratio in assay [2] was 1; in assay [5] it was 1.3. The inhibition entry with RAW264.7 [3] and in the assay on RAW264.7 [4] was “Dose-dependent effect” throughout.
Consider `CC1(C)C=C(/C=C/C2=CC(C)(C)N([O])C(C)(C)C2)CC(C)(C)N1[O]`, for which the inhibition result in the assay with RAW264.7 [1] was “Active”. Further, the Ratio in assay [2] was determined as 0.22. Further, the inhibition entry with RAW264.7 [3] and in the assay on RAW264.7 [4] was “Dose-dependent effect” each time.
`CC1(C)c2ccc(/C=C/c3cc(O)cc(O)c3)cc2C(C)(C)N1O`: the Ratio in assay [5] worked out at 0.67.
Take `COc1ccc(/C=C/c2cc(OC)cc(OC)c2)cc1`: in assay [2], the Ratio was 0.04.
Regarding `CC1(C)C=C(/C=C/c2cc(O)cc(O)c2)CC(C)(C)N1O`, in assay [5], the Ratio amounted to 0.62.
On the same count and under the same terms, under `CC1(C)C=C(/C=C/C2=CC(C)(C)N(O)C(C)(C)C2)CC(C)(C)N1O` stands 0.37.
For `COc1cc(/C=C/C2=CC(C)(C)N([O])C(C)(C)C2)cc(OC)c1`, in assay [2], the Ratio came out at 0.2. Also, the inhibition entry with RAW264.7 [3] and with RAW264.7 [4] was “Dose-dependent effect” throughout.
For `CC1(C)C=C(/C=C/c2cc(O)cc(O)c2)CC(C)(C)N1[O]`, the inhibition entry in the assay with RAW264.7 [1] is “Active”. Further, the Ratio in assay [2] is 0.92. The inhibition entry with RAW264.7 [3] and in the assay on RAW264.7 [4] was “Dose-dependent effect” in each case.
